From ChEMBL document CHEMBL1275524, “Activities of antifungal agents against yeasts and filamentous fungi: assessment according to the methodology of the European Committee on Antimicrobial Susceptibility Testing” (2008)
Converted amounts (≈) assume the structure as drawn.

Columns and labels:
Type in all cases: functional
Rhizopus [1] = assay: Antifungal activity against Rhizopus species
Outline: (§1)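 Broth microdilution following the EUCAST reference procedure for spore-forming moulds, in flat-bottom plates with RPMI 1640 plus 2% glucose. Inoculum was 2 × 10^5 to 5 × 10^5 CFU/ml. MICs were read visually at 24 and 48 h as 100% growth reduction versus a drug-free control for polyenes and azoles. MEC was used for caspofungin. Tests were run in duplicate and repeated twice.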

Lomentospora prolificans = assay: Antifungal activity against Scedosporium prolificans by EUCAST method; conditions: read-out: MEC; outline: as §1
Cunninghamella = assay: Antifungal activity against Cunninghamella species by EUCAST method; conditions: read-out: MEC
Candida parapsilosis [2] = assay: Antifungal activity against Candida parapsilosis; conditions: Lodderomyces parapsilosis
Outline: (§2)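 Broth microdilution in flat-bottom plates in RPMI 1640 with 2% glucose; inoculum 0.5 × 105 to 2.5 × 10^5 CFU/ml. MICs were read spectrophotometrically at 24 h. AMB endpoint: ≥90% growth reduction vs drug-free control well. Azole and CPF endpoint: 50% reduction in optical density. MFC was taken as the lowest concentration giving 99% killing.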

Absidia [3] = assay: Antifungal activity against Absidia species
Mucor [4] = assay: Antifungal activity against Mucor species by EUCAST method; conditions: read-out: MEC
Candida tropicalis = assay: Antifungal activity against Candida tropicalis by EUCAST method; outline: as §2
Fusarium oxysporum = assay: Antifungal activity against Fusarium oxysporum
Scedosporium apiospermum [5] = assay: Antifungal activity against Scedosporium apiospermum; outline: as §1
Aspergillus flavus [6] = assay: Antifungal activity against Aspergillus flavus by EUCAST method
Aspergillus flavus [7] = assay: Antifungal activity against Aspergillus flavus
Sporothrix schenckii = assay: Antifungal activity against Sporothrix schenckii by EUCAST method; conditions: read-out: MEC; outline: as §1
Candida parapsilosis [8] = assay: Antifungal activity against Candida parapsilosis by EUCAST method; conditions: Lodderomyces parapsilosis; outline: as §2
Saccharomyces cerevisiae = assay: Antifungal activity against Saccharomyces cerevisiae
Outline: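 Broth microdilution following EUCAST for fermentative yeasts, in flat-bottom plates with RPMI 1640 plus 2% glucose. Inoculum was 0.5 × 10^5 to 2.5 × 10^5 CFU/ml. End points were read spectrophotometrically at 24 h: ≥90% growth reduction versus a drug-free control for amphotericin B, and 50% OD reduction for azoles and caspofungin. MFC was the lowest concentration giving 99% killing.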

Talaromyces marneffei [9] = assay: Antifungal activity against Penicillium marneffei
Rhizopus arrhizus = assay: Antifungal activity against Rhizopus oryzae; outline: as §1
Scedosporium apiospermum [10] = assay: Antifungal activity against Scedosporium apiospermum by EUCAST method; conditions: read-out: MEC; outline: as §1
Fusarium solani [11] = assay: Antifungal activity against Fusarium solani by EUCAST method; conditions: read-out: MEC
Aspergillus niger = assay: Antifungal activity against Aspergillus niger
Mucor [12] = assay: Antifungal activity against Mucor species
Absidia [13] = assay: Antifungal activity against Absidia species by EUCAST method; conditions: read-out: MEC
Nakaseomyces glabratus = assay: Antifungal activity against Candida glabrata by EUCAST method; outline: as §2
Rhizopus [14] = assay: Antifungal activity against Rhizopus species by EUCAST method; conditions: read-out: MEC; outline: as §1
[15] = Antifungal activity against Cryptococcus neoformans var. neoformans; conditions: Cryptococcus deneoformans
Outline: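 EUCAST yeast microdilution, modified for nonfermentative yeasts: plates were sealed and agitated at 350 rpm and 30°C for 48 h.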

Geotrichum candidum [16] = assay: Antifungal activity against Geotrichum candidum
Curvularia lunata = assay: Antifungal activity against Curvularia lunata by EUCAST method; conditions: read-out: MEC
Outline: (§3)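 Dematiaceous fungi were tested by the EUCAST spore-forming mold reference procedure: flat-bottom microdilution plates, RPMI 1640 plus 2% glucose, inoculum 2 × 105 to 5 × 10^5 CFU/ml. Endpoints were read visually at 24 and 48 h. Polyenes and azoles: 100% growth reduction vs drug-free control. CPF: minimum effective concentration. Run in duplicate and repeated twice.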

Mucor hiemalis = assay: Antifungal activity against Mucor hiemalis by EUCAST method; conditions: read-out: MEC
Clavispora lusitaniae = assay: Antifungal activity against Candida lusitaniae by EUCAST method; outline: as §2
Curvularia australiensis = assay: Antifungal activity against Bipolaris australiensis by EUCAST method; conditions: read-out: MEC; outline: as §3
Trichosporon asahii [17] = assay: Antifungal activity against Trichosporon asahii
Outline: (§4)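 Nonfermentative yeasts were tested by the EUCAST microdilution recommendations with one change: plates were sealed and agitated at 350 rpm and 30°C for 48 h.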

Lichtheimia corymbifera = assay: Antifungal activity against Absidia corymbifera
[18] = Antifungal activity against Rhinocladiella aquaspersa by EUCAST method; outline: as §3
[19] = Antifungal activity against Rhinocladiella aquaspersa; outline: as §3
Talaromyces marneffei [20] = assay: Antifungal activity against Penicillium marneffei by EUCAST method; conditions: read-out: MEC
Geotrichum candidum [21] = assay: Antifungal activity against Geotrichum candidum by EUCAST method
Trichosporon asahii [22] = assay: Antifungal activity against Trichosporon asahii by EUCAST method; outline: as §4
Fusarium solani [23] = assay: Antifungal activity against Fusarium solani

Compound `CC[C@H](C)C[C@H](C)CCCCCCCCC(=O)N[C@H]1C[C@@H](O)[C@@H](NCCN)NC(=O)[C@@H]2[C@@H](O)CCN2C(=O)[C@H]([C@H](O)CCN)NC(=O)[C@H]([C@H](O)[C@@H](O)c2ccc(O)cc2)NC(=O)[C@@H]2C[C@@H](O)CN2C(=O)[C@H]([C@@H](C)O)NC1=O` [CASPOFUNGIN] has an MFC (Rhizopus [1]) greater than 8 µg/mL, a minimal effective concentration (Lomentospora prolificans) greater than 8 µg/mL and a minimal effective concentration (Cunninghamella) greater than 8 µg/mL. For the same compound, the MFC (Candida parapsilosis [2]) was 0.25 µg/mL (≈ 0.229 µM), the MFC (Absidia [3]) was greater than 8 µg/mL and the minimal effective concentration (Mucor [4]) was greater than 8 µg/mL. The MIC (Candida tropicalis) was 0.34 µg/mL (≈ 0.311 µM), the MFC (Fusarium oxysporum) was greater than 8 µg/mL and the MFC (Scedosporium apiospermum [5]) was greater than 8 µg/mL. It also gave an MIC (Aspergillus flavus [6]) of 0.28 µg/mL (≈ 0.256 µM), a minimal effective concentration (Aspergillus flavus [6]; read-out: MEC) of 0.25 µg/mL and an MFC (Aspergillus flavus [7]) greater than 8 µg/mL. It also gave a minimal effective concentration (Sporothrix schenckii) greater than 8 µg/mL, an MIC (Candida parapsilosis [8]) of 0.82 µg/mL (≈ 0.75 µM) and an MFC (Saccharomyces cerevisiae) of 4 µg/mL (≈ 3.66 µM). It also gave an MFC (Talaromyces marneffei [9]) greater than 8 µg/mL, an MFC (Rhizopus arrhizus) greater than 8 µg/mL and a minimal effective concentration (Scedosporium apiospermum [10]) greater than 8 µg/mL. It also gave a minimal effective concentration (Fusarium solani [11]) greater than 8 µg/mL, an MFC (Aspergillus niger) greater than 8 µg/mL and an MFC (Mucor [12]) greater than 8 µg/mL. For the same compound, the minimal effective concentration (Absidia [13]) was greater than 8 µg/mL, the MIC (Nakaseomyces glabratus) was 0.32 µg/mL (≈ 0.293 µM) and the minimal effective concentration (Rhizopus [14]) was greater than 8 µg/mL. It also gave an MFC [15] greater than 8 µg/mL, an MFC (Geotrichum candidum [16]) greater than 8 µg/mL and a minimal effective concentration (Curvularia lunata) greater than 8 µg/mL. It also gave a minimal effective concentration (Mucor hiemalis) greater than 8 µg/mL, an MIC (Clavispora lusitaniae) of 0.32 µg/mL (≈ 0.293 µM) and a minimal effective concentration (Curvularia australiensis) greater than 8 µg/mL. The MFC (Trichosporon asahii [17]) was greater than 8 µg/mL, the MFC (Lichtheimia corymbifera) was greater than 8 µg/mL and the MEC [18] was greater than 8 µg/mL. For the same compound, the MFC [19] was greater than 8 µg/mL, the minimal effective concentration (Talaromyces marneffei [20]) was greater than 8 µg/mL and the MIC (Geotrichum candidum [21]) was 3 µg/mL (≈ 2.74 µM). The MIC (Trichosporon asahii [22]) was 4 µg/mL (≈ 3.66 µM) and the MFC (Fusarium solani [23]) was greater than 8 µg/mL.
